Each block holds one molecule with its values, some of them ahead of it. Where no end group is shown, it is not given here.
Tests used:
[1] = system: human islets; test: Steady state urea quantification by GC-MS, human islets; type: cell-based
[2] = system: human islets; test: Viability of human islets; type: cell-based
How it was run: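 Human islets were cultured in PIM(S) with 5% human A/B serum and infected for PC knockdown 24 h before treatment, 72 h in total. Medium carried 1 mM argininosuccinate; cytokines were TNF-α 10, IL-1β 10 and IFNγ 100 ng/ml. AnnexinV/7AAD flow cytometry was run 48 h after cytokines. Positive cells lay ≥2 s.d. outside unstained sample means.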

[3] = system: diabetic NOD-SCID mice; type: in vivo, mouse; conditions: 500 pre-treated human islets in diabetic NOD-SCID mice, up to 53 days
How it was run: (§1)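 Donor islets were pre-treated overnight at 37 °C with vehicle (1% DMSO), 5 µM compound, or 5 µM plus 1 mM PAA. Medium was RPMI uptake medium with 11 mM glucose, 10% serum and 0.1% Tween 80 (pH 6.0). Islets were washed and held 24 h in fresh media. Male NOD-SCID mice (10–12 wk) received single i.p. STZ 200 mg/kg. 500 islets went under the kidney capsule 24–48 h after blood glucose ≥300 mg/dl.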

[4] = system: human islets; test: 15N2-arginine tracer study in human islets; type: cell-based; conditions: 15N2(guanidino)-L-arginine 72 h, cytokines 24 h, n=4 donors
How it was run: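 Human islets (150 in 2 ml) incubated 72 h with 15N2(guanidino)-L-arginine at 200 mg/L in RPMI with 5.5 mM glucose and 5% human A/B serum. Cytokine mix: TNF-α 10 ng/ml, IL-1β 10 ng/ml, IFNγ 100 ng/ml. Mass isotopomer distributions were corrected for natural abundance, normalized to tracer uptake, and expressed relative to PBS control set to 1.0.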

[5] = system: β-cells in human islet grafts; test: β-cell death in human islet grafts; type: in vivo; conditions: donor islets pre-treated before transplantation; grafts excised day 2
How it was run: as §1

[6] = system: GK; conditions: cited from earlier work
[7] = system: human islets; test: NO levels by flow cytometry; type: cell-based
How it was run: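 Islets were held 72 h in 33 mM versus 5.8 mM glucose. NO was read 24 h after cytokine treatment. For each replicate, 50 islets were dispersed in accutase at 37 °C, rinsed in PBS, and stained with DAF-FM 30 min at 37 °C. Mean FITC intensity by flow cytometry was normalized to PBS control set to 1.0.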

[8] = system: GLS; test: GLS activity readout; type: cell-based; conditions: islets, readout of GLS activity, n=2 human donors
[9] = target: T1, recombinant human glucokinase (GK, hexokinase IV) (human, UniProt P35557 1-465); test: ITC
T1 sequence (looked up): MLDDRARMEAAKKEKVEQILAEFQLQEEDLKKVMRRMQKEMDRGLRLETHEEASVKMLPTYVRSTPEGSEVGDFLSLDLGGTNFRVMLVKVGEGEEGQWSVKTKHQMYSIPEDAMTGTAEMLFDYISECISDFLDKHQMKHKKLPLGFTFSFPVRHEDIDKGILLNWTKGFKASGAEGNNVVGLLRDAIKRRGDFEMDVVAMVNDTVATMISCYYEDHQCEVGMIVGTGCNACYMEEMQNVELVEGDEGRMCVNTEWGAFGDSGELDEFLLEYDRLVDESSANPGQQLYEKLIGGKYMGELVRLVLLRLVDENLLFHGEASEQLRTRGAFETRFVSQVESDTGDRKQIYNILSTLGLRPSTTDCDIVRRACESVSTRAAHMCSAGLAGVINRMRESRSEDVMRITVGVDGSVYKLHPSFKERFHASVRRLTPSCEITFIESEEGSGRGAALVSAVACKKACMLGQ

[10] = PC-depleted human islets, cytokines, AS 1 mM, n=4 experiments, 2 donors
[11] = human islets, inflammatory cytokines, AS 1 mM, n=3 donors

Molecule: NC(=NCCC[C@H](N)C(=O)O)N[C@@H](CC(=O)O)C(=O)O [AS, argininosuccinic acid]
- urea levels with argininosuccinate, PC knockdown [1, 10]: rescues urea levels
- urea levels, AS dose response ([1]; human islets, 10–200 µM AS): had no effect on urea levels
- urea levels with argininosuccinate [1, 11]: sufficient to increase urea levels
- viability with argininosuccinate, PC knockdown [2, 10]: protects against inflammation toxicity
- viability with argininosuccinate [2, 11]: rescue the viability of human islets undergoing inflammation

Molecule: CS(=O)(=O)c1ccc([C@@H](CC2CCCC2)C(=O)Nc2nccs2)cc1 [RO0281675]
- hyperglycemia reversal (blood glucose) [3]: ineffective
- 15N2 enrichment in urea (M+2) / ureagenesis [4]: ureagenesis was not altered
- β-cell death in islet grafts [5]: ineffective
- viability / protection from cytokine-induced death ([2]; human islets, TNF-α, IL-1β and IFNγ 48 h, n=6 donors (Fig. 1c)): does not protect human islets from cytokine-induced death
- effect on GK affinity for glucose, allosteric activation [6]: significantly augments the enzyme’s affinity for glucose

Molecule: OC[C@H]1OC(O)[C@H](O)[C@@H](O)[C@@H]1O (some centres unmarked) [glucose]
- urea levels, glucotoxicity ([1]; human islets, 33 mM glucose 72 h vs 5.8 mM glucose): reduces urea
- NO levels, glucotoxicity ([7]; 33 mM glucose 72 h vs 5.8 mM glucose): enhances NO levels

Molecule: COC[C@H](C)Oc1cc(O[C@@H](C)Cc2ccccc2)cc(C(=O)Nc2ccc(C(=O)O)cn2)c1 [GKA50]
- urea levels ([1]; human islets, inflammatory cytokines 24 h): These differences were further recapitulated with a second, structurally distinct allosteric GKA
- NO levels ([7]; inflammatory cytokines 24 h, DAF-FM): These differences were further recapitulated with a second, structurally distinct allosteric GKA

Molecule: O=C(Cc1ccccc1)Nc1nnc(CCSCCc2nnc(NC(=O)Cc3ccccc3)s2)s1 [BPTES, Bis-2-(5-phenylacetamido-1,3,4-thiadiazol-2-yl)ethyl sulfide]
- glutamate/glutamine (glu/gln) ratio [8]: reduce the ratio of glutamate/glutamine
- urea levels with BPTES ([1]; islets, n=2 human donors): does not affect islet urea levels

- stoichiometry N [9]: 1
B1: BAD BH3 SAHBA SD (hydrocarbon stapled peptide modeled after the phospho-BAD BH3 helix) (peptide)
chain: NLWAAQRYGRELRRMDDEFVDSFKK
modifications: staple (positions not given here); not fully specified

From paper PMC7568475 (Nature metabolism, 2020)
